FXIa inh: human FXIa protease inhibitors, primary screen, biochemical, 1536-well. Coagulation factor XI (Homo sapiens), P03951. inhibition, % at 5 µM. AID 798, 2007. 0.14% of 220,000 active. purified FXIa, Boc-Glu-Ala-Arg-AMC fluorogenic substrate;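 active = inhibition of at least 40%; inactive = inhibition below 40%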;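 also: fluorescence of freed AMC excited at 355 nm; 0% = enzyme without compound and 100% = no enzyme blank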
thrombin 1536: human alpha-thrombin inhibitors, primary screen, counter-screen for coagulation protease inhibitor project, biochemical, 1536-well, fluorogenic AMC substrate. inhibition, % at 5 µM. AID 1046, 2008. Boc-VPR-AMC fluorogenic substrate cleavage. Prothrombin (Homo sapiens), P00734. 0.26% of 220,000 active;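 active = inhibition at or above 40%; inactive = inhibition below 40%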;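 also: 0% = enzyme with no compound and 100% = wells without enzyme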
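Material: Human alpha-thrombin protein | Buffer or medium: pH 7.5 Tris-saline with Tween 20 | Reagent: Boc-VPR-AMC substrate, 15 µM final | Schedule: Reaction at ambient temperature | Detection: AMC fluorescence at 355 nm excitation and 460 nm emission | Evaluation: Percent inhibition scaled between no-compound controls and no-enzyme blanks | Controls: no-compound enzyme wells and no-enzyme blanks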
m-calpain inh: inhibitors of pig calpain II, primary screen, biochemical, fluorogenic peptide substrate, 1536-well. purified calpain II, 30 min. inhibition, % at 16 µM. 0.37% of 220,000 active. AID 1236, 2008;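 active = inhibition above about 50%, limit read from the data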
FXIIa inh: human FXIIa protease inhibitors, primary screen, biochemical, 1536-well. Coagulation factor XII (Homo sapiens), P00748. purified FXIIa, Boc-QGR-AMC fluorogenic substrate, 2 h. inhibition, % at 5 µM. 0.3% of 220,000 active. AID 800, 2007; in the data active = inhibition above about 40%;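 also: 0% = enzyme with no compound and 100% = blank without enzyme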
hK5 inh: human KLK5 protease inhibitors, primary screen, biochemical, 1536-well; Kallikrein-5 (Homo sapiens), Q9Y337; recombinant hK5, fluorogenic AMC substrate cleavage; inhibition, % at 5 µM; 0.59% of 210,000 active;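 active = inhibition of 40% or more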;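 also: 0% = enzyme controls without compound and 100% = no-enzyme blanks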
Starred values were filed as active, the others as inactive. Hits are enriched below; roughly 1.4% of the tested compounds scored in any of these assays.

How did OCC1(Cc2ccc(Cl)cc2)CCN(Cc2ccc(Oc3ncccn3)cc2)CC1 do in these assays?
FXIa inh: -6.1; thrombin 1536: -10.1; m-calpain inh: -27.3; FXIIa inh: 7.6; hK5 inh: -3.3

What do the screens show for `O=C(CN1C(=O)c2ccccc2C1=O)Nc1ccc(-c2nc3ccccc3o2)cc1`?
FXIa inh: 2.3; thrombin 1536: -6.2; m-calpain inh: 95.9*; FXIIa inh: 5.9; hK5 inh: -2.6

What do the screens show for `COc1ccc2c(c1)-c1nc(NC(=O)c3cccs3)sc1CC2`?
FXIa inh: 49.2*; thrombin 1536: 4.0; m-calpain inh: -4.3; FXIIa inh: 21.7; hK5 inh: -14.0

What do the screens show for `Cc1ccccc1-c1nc(CN(Cc2c(C)nn(C)c2C)C2CC2)c(C)o1`?
FXIa inh: -4.0; thrombin 1536: -2.8; m-calpain inh: -8.2; FXIIa inh: 8.1; hK5 inh: -5.3

How did O=C(CCCN1C(=O)/C(=C/c2ccccc2Cl)SC1=S)NNC(=O)c1ccc(Cl)cc1Cl do in these assays?
FXIa inh: -3.4; thrombin 1536: -5.9; m-calpain inh: 51.9*; FXIIa inh: 1.0; hK5 inh: -2.3

Results for Cc1ccc(NC(=O)c2c(C(=O)Nc3ccccc3)sc3nc(C)cc(=O)n23)cc1 ?
FXIa inh: -1.3; thrombin 1536: -7.3; m-calpain inh: -21.3; FXIIa inh: 7.5; hK5 inh: -2.0

Results for COc1ccc(CNc2cc([N+](=O)[O-])ccc2OC)cc1 ?
FXIa inh: -20.0; thrombin 1536: -5.1; m-calpain inh: 3.9; FXIIa inh: 6.0; hK5 inh: 2.9

What do the screens show for `Cc1ccc(NC(=O)CN2C(=O)S/C(=C\C(=O)Nc3ccc(Cl)cc3)C2=O)cc1`?
FXIa inh: 3.8; thrombin 1536: 9.8; m-calpain inh: 17.1; FXIIa inh: 3.8; hK5 inh: 45.1*

What do the screens show for `CC(C)=CCC/C(C)=C/CC/C(C)=N/O`?
FXIa inh: 15.1; thrombin 1536: 23.7; m-calpain inh: 24.2; FXIIa inh: 40.2*; hK5 inh: 29.5

Compound activity: PubChem BioAssay, several laboratories
